Where two headings read alike, the source gives them in different places.
What was measured:
[1] = type: in vivo, human; conditions: for CL/F / AUC / AUC(0-inf) / Cmax / concentration at 14 day / Tmax / Vd/F / half-life: geometric mean (SD); for AUC / AUC(0-inf) / Cmax / concentration at 14 day / Tmax / Vd/F / half-life: human, plasma, oral; for AUC: AUC0–τ; for AUC(0-inf): AUC0–∞; for concentration at 14 day: Cmin; for Vd/F: Vz/F; for time to steady-state conditions: predose samples
Procedure, shortened: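 Plasma sampled on Days 1 and 14 predose and 0.5–24 h postdose, plus predose on Days 3, 5, 7, 10, 13, 16. Blood kept on ice, spun 2,000g 15 min at 5°C within 45 min, and plasma stored at –70°C. Extraction was by protein precipitation with internal standard. Parameters came from noncompartmental analysis. ANOVA on ln-transformed Cmax, Cmin and AUC0–τ gave geometric mean ratios with 90% CIs versus matched controls.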

Safety and tolerability = type: in vivo, human; conditions: for tolerability: 150 mg once daily for 14 days, regardless of HI
Procedure, shortened: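 Adverse events were monitored continuously and graded with the Division of AIDS toxicity scale. Hematology, clinical chemistry, urinalysis and 12-lead ECG were done at screening, baseline (Day –1), Day 14 and Day 28, with hematology and chemistry also at Day 7. Physical exams ran through follow-up (Day 28, or Day 35 for hepatic impairment). Data were summarised descriptively without formal statistical testing.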

CCR2 = CCR2 (Homo sapiens, UniProt P41597); experiment: CCR2 antagonist activity: plasma CCR2 ligand; type: in vivo; conditions: across all groups, P < 0.05
Sequence of CCR2 (P41597 whole entry): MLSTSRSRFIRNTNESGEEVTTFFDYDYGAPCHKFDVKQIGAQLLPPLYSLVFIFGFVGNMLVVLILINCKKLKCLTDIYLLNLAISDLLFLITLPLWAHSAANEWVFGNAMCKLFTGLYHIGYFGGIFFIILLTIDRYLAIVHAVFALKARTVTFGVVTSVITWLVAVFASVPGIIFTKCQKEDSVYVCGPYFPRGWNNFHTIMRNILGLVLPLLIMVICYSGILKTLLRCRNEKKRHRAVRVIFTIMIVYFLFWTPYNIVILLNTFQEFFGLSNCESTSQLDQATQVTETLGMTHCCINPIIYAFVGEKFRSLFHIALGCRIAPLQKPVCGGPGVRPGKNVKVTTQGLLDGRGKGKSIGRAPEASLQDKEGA
Procedure, shortened: (§1)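 Adults with mild or moderate hepatic impairment and matched controls with normal hepatic function were given an oral 150 mg tablet of the test compound over 14 days. Plasma was sampled on Day 1 (predose), Day 7 and Day 14. CCL2, CCL3 and CCL4 were measured by Luminex multiplex and CCL5 by ELISA. Medians, IQR and change from baseline were reported, with Wilcoxon tests.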

CCR5 = CCR5 (Homo sapiens, UniProt P51681); experiment: CCR5 antagonist activity: plasma CCR5 ligand; type: in vivo; conditions: for CCL4 median fold-change: P < 0.05
Sequence of CCR5 (P51681 whole entry): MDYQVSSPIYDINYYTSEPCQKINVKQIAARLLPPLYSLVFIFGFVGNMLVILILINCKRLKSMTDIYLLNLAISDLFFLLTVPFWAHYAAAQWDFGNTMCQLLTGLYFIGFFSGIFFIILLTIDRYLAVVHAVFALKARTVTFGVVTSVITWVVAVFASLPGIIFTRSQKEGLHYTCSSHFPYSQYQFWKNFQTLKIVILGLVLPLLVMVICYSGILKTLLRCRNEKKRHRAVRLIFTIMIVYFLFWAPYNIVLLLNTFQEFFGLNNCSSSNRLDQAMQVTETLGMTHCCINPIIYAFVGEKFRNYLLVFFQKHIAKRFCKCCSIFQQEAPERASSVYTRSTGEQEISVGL
Procedure, shortened: as §1

[2] = system: proinflammatory cytokines (IL-6, TNF-α, IL-1β, TGF-β); experiment: Plasma proinflammatory cytokines during treatment; type: in vivo, human
Procedure, shortened: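 Plasma was taken at Day 1 predose and on treatment Days 7 and 14. IL-6, TNF-α, IL-1β and TGF-β were quantified by Luminex multiplex bead assay, with a magnetic cytokine panel for IL-1β and IL-6. Values were summarised by study day as medians and interquartile ranges, with change from baseline. Comparisons used Wilcoxon tests.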

[3] = cited from earlier work
[4] = cited from earlier work; remark: listed apart in the source
CYP3A4 [5] = conditions: cited from earlier work
CYP2C8 = conditions: cited from earlier work
P-glycoprotein = conditions: cited from earlier work
CYP3A4 [6] = conditions: cited from earlier work; remark: listed apart in the source
[7] = Day 14, mild hepatic impairment
[8] = Day 14, moderate hepatic impairment
[9] = 150 mg, Day 14, 150 mg once daily, matched controls (mild)
[10] = 150 mg, Day 14, 150 mg once daily, matched controls (moderate)
[11] = 150 mg, Day 14, 150 mg once daily, mild hepatic impairment
[12] = 150 mg, Day 14, 150 mg once daily, moderate hepatic impairment
[13] = matched controls (mild) (N = 7)
[14] = matched controls (moderate) (N = 8)
[15] = mild hepatic impairment (N = 8)
[16] = moderate hepatic impairment (N = 8)

Structure (SMILES): CCCCOCCOc1ccc(-c2ccc3c(c2)/C=C(/C(=O)Nc2ccc([S@@+]([O-])Cc4cncn4CCC)cc2)CCCN3CC(C)C)cc1 [cenicriviroc]
- CL/F ([1]; Day 1, 150 mg, matched controls (mild)): 22.1 L/h
- CL/F ([1]; Day 1, 150 mg, matched controls (moderate)): 31.7 L/h
- CL/F ([1]; Day 1, 150 mg, mild hepatic impairment): 27.1 L/h
- CL/F ([1]; Day 1, 150 mg, moderate hepatic impairment): 25.8 L/h
- CL/F ([1]; Day 14, 150 mg once daily, matched controls (mild)): 14.4 (1.5) L/h
- CL/F ([1]; Day 14, 150 mg once daily, matched controls (moderate)): 25.3 (2.0) L/h
- CL/F ([1]; Day 14, 150 mg once daily, mild hepatic impairment): 23.2 (1.9) L/h
- CL/F ([1]; Day 14, 150 mg once daily, moderate hepatic impairment): 16.3 (1.3) L/h
- AUC0–τ lower than matched controls [1, 7]: 38%
- Cmax lower than matched controls [1, 7]: 40%
- Cmin lower than matched controls [1, 7]: ~27%
- AUC0–τ higher than matched controls [1, 8]: 55%
- Cmax higher than matched controls [1, 8]: 29%
- Cmin higher than matched controls [1, 8]: ~97%
- AUC [1, 9]: 10400 ng·h/mL
- AUC [1, 10]: 5940 ng·h/mL
- AUC [1, 11]: 6470 ng·h/mL
- AUC [1, 12]: 9180 ng·h/mL
- AUC(0-inf) [1, 9]: 18900 ng·h/mL
- AUC(0-inf) [1, 10]: 11000 ng·h/mL
- AUC(0-inf) [1, 11]: 14600 ng·h/mL
- AUC(0-inf) [1, 12]: 26100 ng·h/mL
- Cmax [1, 9]: 759 ng/mL
- Cmax [1, 10]: 469 ng/mL
- Cmax [1, 11]: 452 ng/mL
- Cmax [1, 12]: 607 ng/mL
- concentration at 14 day [1, 9]: 248 ng/mL
- concentration at 14 day [1, 10]: 140 ng/mL
- concentration at 14 day [1, 11]: 180 ng/mL
- concentration at 14 day [1, 12]: 275 ng/mL
- Tmax [1, 9]: 5.66 h
- Tmax [1, 10]: 4.49 h
- Tmax [1, 11]: 5.34 h
- Tmax [1, 12]: 4.83 h
- Vd/F ([1]; 150 mg, Day 1, 150 mg, matched controls (mild)): 262 L
- Vd/F ([1]; 150 mg, Day 1, 150 mg, matched controls (moderate)): 370 L
- Vd/F ([1]; 150 mg, Day 1, 150 mg, mild hepatic impairment): 329 L
- Vd/F ([1]; 150 mg, Day 1, 150 mg, moderate hepatic impairment): 386 L
- Vd/F [1, 9]: 455 L
- Vd/F [1, 10]: 816 L
- Vd/F [1, 11]: 995 L
- Vd/F [1, 12]: 886 L
- half-life ([1]; 150 mg, t1/2, Day 1, 150 mg, moderate hepatic impairment): 10.4 h
- half-life ([1]; 150 mg, t1/2, Day 14, 150 mg once daily, matched controls (mild)): 22 h
- half-life ([1]; 150 mg, t1/2, Day 14, 150 mg once daily, matched controls (moderate)): 22.4 h
- half-life ([1]; 150 mg, t1/2, Day 14, 150 mg once daily, mild hepatic impairment): 29.7 h
- half-life ([1]; 150 mg, t1/2, Day 14, 150 mg once daily, moderate hepatic impairment): 37.6 h
- time to steady-state conditions ([1]; matched controls): 7 to 10 days
- time to steady-state conditions ([1]; participants with mild or moderate HI): 10 to 13 days
- tolerability (Safety and tolerability): generally well tolerated
- tolerability (Safety and tolerability; listed as Cenicriviroc): well tolerated
- AST (treatment-emergent Grade 1 elevation) (Safety and tolerability; Day 7, one matched control (moderate), resolved upon continued dosing): 1.3 x ULN
- AST (Safety and tolerability; Day 28, another participant with moderate HI, screening 5.9 x ULN): 10.2 x ULN
- Participants with any treatment-related AEs (Safety and tolerability; [13]): 3 (42.9) N (%)
- Treatment-related AE: Dry mouth (Safety and tolerability; [13]): 2 (28.6) N (%)
- Treatment-related AE: Epigastric discomfort (Safety and tolerability; [13]): 0 (0) N (%)
- Treatment-related AE: Flatulence (Safety and tolerability; [13]): 0 (0) N (%)
- Treatment-related AE: Headache (Safety and tolerability; [13]): 1 (14.3) N (%)
- Treatment-related AEs Grade 1 (Safety and tolerability; [13]): 3 (42.9) N (%)
- Treatment-related AEs Grade 2 (Safety and tolerability; [13]): 0 (0) N (%)
- Treatment-related AEs Grade 3 (Safety and tolerability; [13]): 0 (0) N (%)
- Treatment-related AEs Grade 4 (Safety and tolerability; [13]): 0 (0) N (%)
- Participants with any treatment-related AEs (Safety and tolerability; [14]): 4 (50.0) N (%)
- Treatment-related AE: Dry mouth (Safety and tolerability; [14]): 0 (0) N (%)
- Treatment-related AE: Epigastric discomfort (Safety and tolerability; [14]): 0 (0) N (%)
- Treatment-related AE: Flatulence (Safety and tolerability; [14]): 1 (12.5) N (%)
- Treatment-related AE: Headache (Safety and tolerability; [14]): 1 (12.5) N (%)
- Treatment-related AEs Grade 1 (Safety and tolerability; [14]): 4 (50.0) N (%)
- Treatment-related AEs Grade 2 (Safety and tolerability; [14]): 0 (0) N (%)
- Treatment-related AEs Grade 3 (Safety and tolerability; [14]): 0 (0) N (%)
- Treatment-related AEs Grade 4 (Safety and tolerability; [14]): 0 (0) N (%)
- Participants with any treatment-related AEs (Safety and tolerability; [15]): 6 (75.0) N (%)
- Treatment-related AE: Dry mouth (Safety and tolerability; [15]): 0 (0) N (%)
- Treatment-related AE: Epigastric discomfort (Safety and tolerability; [15]): 1 (12.5) N (%)
- Treatment-related AE: Flatulence (Safety and tolerability; [15]): 1 (12.5) N (%)
- Treatment-related AEs Grade 1 (Safety and tolerability; [15]): 6 (75.0) N (%)
- Treatment-related AEs Grade 2 (Safety and tolerability; [15]): 0 (0) N (%)
- Treatment-related AEs Grade 3 (Safety and tolerability; [15]): 0 (0) N (%)
- Treatment-related AEs Grade 4 (Safety and tolerability; [15]): 0 (0) N (%)
- Participants with any treatment-related AEs (Safety and tolerability; [16]): 4 (50.0) N (%)
- Treatment-related AE: Dry mouth (Safety and tolerability; [16]): 0 (0) N (%)
- Treatment-related AE: Epigastric discomfort (Safety and tolerability; [16]): 1 (12.5) N (%)
- Treatment-related AE: Flatulence (Safety and tolerability; [16]): 0 (0) N (%)
- Treatment-related AE: Headache (Safety and tolerability; [16]): 1 (12.5) N (%)
- Treatment-related AEs Grade 1 (Safety and tolerability; [16]): 4 (50.0) N (%)
- Treatment-related AEs Grade 2 (Safety and tolerability; [16]): 0 (0) N (%)
- Treatment-related AEs Grade 3 (Safety and tolerability; [16]): 1 (12.5) N (%)
- Treatment-related AEs Grade 4 (Safety and tolerability; [16]): 0 (0) N (%)
- CCL2 median fold-change (CCR2; Day 7 vs Day 1 (predose)): 4.4–5.5
- CCL2 median fold-change (CCR2; Day 14 vs Day 1 (predose)): 4.8–6.0
- CCL4 median fold-change (CCR5; after 7 days of treatment vs Day 1 (predose)): 1.8–2.3
- CCL4 median fold-change (CCR5; after 14 days of treatment vs Day 1 (predose)): 1.6–2.5
- CCL3 levels change during treatment (CCR5; any group): did not change significantly
- CCL5 change during treatment (CCR5; matched controls (moderate) only, Day 14 vs Day 1, P = 0.008): increased significantly
- IL-1β levels change during treatment ([2]; any group): did not change significantly
- IL-6 levels change during treatment ([2]; any group): did not change significantly
- TNF-α levels change during treatment ([2]; any group): did not change significantly
- TGF-β levels change during treatment ([2]; moderate HI group, Day 1 vs Day 14, P < 0.01): increased
- time to reach steady-state plasma concentrations ([3]; healthy participants): 8 to 10 days
- plasma half-life ([3]; in humans): 30 to 40 h
- effect of administration with food on bioavailability ([3]; in vivo): increase
- bound to plasma proteins [4]: > 98%
- substrate of CYP3A4 (CYP3A4 [5]): substrate
- substrate of CYP2C8 (CYP2C8): substrate
- substrate of P-glycoprotein (P-glycoprotein): substrate
- inhibition of CYP3A4 (CYP3A4 [6]): weak inhibitor

From publication PMC5351328 (Clinical and Translational Science, 2016)
